Reference: ChEMBL document CHEMBL4321820, “Identification and Optimization of Mechanism-Based Fluoroallylamine Inhibitors of Lysyl Oxidase-like 2/3” (J Med Chem, 2019)
Active and inactive are the calls of the source. The calls are words filed in the database; no cut-off is given here.

Legend:
[1] = system: Mus musculus; experiment: Antifibrotic activity in CCl4-induced BALB/c mouse model of liver fibrosis assessed as reduction in liver fibrosis area at 5 mg/kg, po administered once daily at week 4 to 6 by picro-sirius red staining based microscopy; format: functional, organism-based
How it was run: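 Female BALB/c mice given CCl4 i.p. (1 mL/kg of 25% CCl4 in olive oil) twice weekly for 6 weeks; sacrificed 48 h after last dose. Test articles oral, once daily: prophylactic weeks 1-6 or therapeutic weeks 4-6; imatinib control 50 mg/kg daily weeks 1-6. One formalin-fixed liver lobe stained for Picro Sirius Red and α-SMA; fibrotic area as % of total liver area; mean ± SEM, one-way ANOVA with Dunnett's test.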

[2] = target: T1, Lysyl oxidase homolog 4 (Homo sapiens, UniProt Q96JB6); experiment: Inhibition of recombinant human LOXL4 using putrescine as substrate preincubated with enzyme for 30 mins followed by substrate addition and measured every 2.5 mins for 30 mins by Amplex-Red oxidation assay
T1 sequence (Q96JB6 whole entry): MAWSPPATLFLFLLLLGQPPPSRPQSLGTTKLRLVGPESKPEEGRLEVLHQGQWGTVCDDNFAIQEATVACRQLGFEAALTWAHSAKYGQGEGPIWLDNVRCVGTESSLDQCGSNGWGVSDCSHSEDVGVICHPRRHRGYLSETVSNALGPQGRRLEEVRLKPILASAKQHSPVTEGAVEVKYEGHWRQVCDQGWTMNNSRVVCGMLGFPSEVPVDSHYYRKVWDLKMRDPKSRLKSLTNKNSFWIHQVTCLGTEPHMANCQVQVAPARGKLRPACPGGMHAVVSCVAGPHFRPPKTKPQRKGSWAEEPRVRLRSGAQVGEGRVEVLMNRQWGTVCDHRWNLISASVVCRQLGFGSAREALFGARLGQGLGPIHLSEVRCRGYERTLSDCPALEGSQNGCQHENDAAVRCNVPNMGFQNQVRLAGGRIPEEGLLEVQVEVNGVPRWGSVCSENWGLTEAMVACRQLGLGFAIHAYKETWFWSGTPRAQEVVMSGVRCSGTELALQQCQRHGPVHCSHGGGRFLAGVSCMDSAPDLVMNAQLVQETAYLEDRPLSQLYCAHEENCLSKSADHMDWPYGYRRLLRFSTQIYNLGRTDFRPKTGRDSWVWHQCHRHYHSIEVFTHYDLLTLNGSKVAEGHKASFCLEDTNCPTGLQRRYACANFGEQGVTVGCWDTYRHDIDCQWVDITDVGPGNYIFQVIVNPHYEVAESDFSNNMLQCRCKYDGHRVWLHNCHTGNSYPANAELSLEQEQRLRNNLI
How it was run: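 Recombinant human LOXL3 or LOXL4 preincubated 30 min at 37 °C with compound in 1.2 M urea/50 mM borate pH 8.2, then Amplex Red (120 µM)/HRP (1.5 U/mL) with 2 mM putrescine; fluorescence read every 2.5 min for 30 min.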

IC50 [2]	SMILES	inhibition [1]
–	CCOC(=O)c1ccc2c(c1)c(-c1cccc(S(=O)(=O)N(C)C)c1)c(C)n2C/C(F)=C/CN.Cl	Active
280 nM	Cc1c(-c2cccc(S(=O)(=O)N(C)C)c2)c2cc(C(=O)O)ccc2n1C/C(F)=C/CN.Cl	–
